# Myeloid diff 2 = induction of myeloid progenitor differentiation, primary screen, cell-based, flow cytometry, MLPCN library; calls only at 10 µM; ER-HoxA9 myeloid progenitors, lysozyme-GFP differentiation; 360,000 compounds, 1% hits; AID 624256, 2012;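 active = normalized GFP-positive differentiation at or above the plate's own cutoff, the solvent-only control mean plus 3 SD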;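 note: cells exposed to compound for four days before flow analysis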
# XiGFP reactiv = activators of inactive X chromosome reactivation, primary screen, imaging, XiGFP fibroblasts, GFP high-content imaging, set 2 | XiGFP mouse fibroblasts, % GFP-positive cells imaging, 3 d; cells co-treated with 5-aza-dC sensitizer; scaled so ellipticine positive control = 100% | activation, % at 7.58 µM | 360,000 compounds, 0.055% hits;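 active = mean normalized replicate activation at least 10% and every replicate at or above 10%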;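 note: 0% = median of on-plate neutral control wells and 100% = ellipticine 6 µM median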
#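 System: XiGFP fibroblasts, SV40-immortalized. Medium: DMEM plus 5-aza-dC sensitizer. Doses: single point. Timing: 3 d treatment, 15 min room-temperature fixation. Control set: ellipticine 6 µM.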
# ABCB6 inh 2 = ABCB6 transporter inhibitors, primary screen, K562-ABCB6 cells, flow cytometry, MLPCN library; ATP-binding cassette sub-family B member 6 (Homo sapiens), Q9NP58; fluorescence ratio to DMSO, % at 10 µM; 360,000 compounds, 0.19% hits; K562-ABCB6 porphyrin accumulation, 1 h; stronger effect = lower value; AID 602162, 2011;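 active = fluorescence ratio to DMSO below 75%, the collection mean minus 3 SD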;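 note: signal is porphyrin accumulated inside mitochondria; 100% equals median channel fluorescence of DMSO control wells; lower ratio means ABCB6 inhibition with less porphyrin fluorescence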
# Target sequence (Q9NP58 whole entry, looked up): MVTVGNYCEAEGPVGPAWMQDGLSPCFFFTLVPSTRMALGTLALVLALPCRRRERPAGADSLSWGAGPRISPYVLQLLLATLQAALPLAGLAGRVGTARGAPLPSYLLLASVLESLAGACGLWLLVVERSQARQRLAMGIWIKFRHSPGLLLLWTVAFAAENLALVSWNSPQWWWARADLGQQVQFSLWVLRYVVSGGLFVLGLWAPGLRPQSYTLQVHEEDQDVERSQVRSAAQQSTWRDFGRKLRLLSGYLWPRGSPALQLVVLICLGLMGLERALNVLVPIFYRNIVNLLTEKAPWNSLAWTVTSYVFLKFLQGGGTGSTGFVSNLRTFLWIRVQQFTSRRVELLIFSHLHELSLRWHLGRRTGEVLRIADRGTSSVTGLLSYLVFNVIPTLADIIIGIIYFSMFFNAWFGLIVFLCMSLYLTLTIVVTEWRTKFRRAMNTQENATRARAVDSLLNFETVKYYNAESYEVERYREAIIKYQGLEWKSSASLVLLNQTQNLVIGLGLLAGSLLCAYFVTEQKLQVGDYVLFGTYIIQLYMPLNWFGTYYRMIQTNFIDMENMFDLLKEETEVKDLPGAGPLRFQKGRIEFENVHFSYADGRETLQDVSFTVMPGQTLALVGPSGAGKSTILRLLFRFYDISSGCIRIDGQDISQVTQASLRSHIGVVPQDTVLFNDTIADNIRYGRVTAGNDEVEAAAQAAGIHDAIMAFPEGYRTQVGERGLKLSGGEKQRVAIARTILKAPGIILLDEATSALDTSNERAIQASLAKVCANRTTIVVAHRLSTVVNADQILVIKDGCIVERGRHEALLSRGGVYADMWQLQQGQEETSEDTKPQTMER
# * = called active by the depositor; i = inactive; . = not tested or not shown; + = active, no number. The full list was thinned out, with hits kept by preference.
SMILES,Myeloid diff 2,XiGFP reactiv,ABCB6 inh 2
COc1ccccc1-c1cn(CC[C@@H]2CC[C@@H](NC(=O)C3CCOCC3)[C@@H](CO)O2)nn1,.,0,.
Cc1noc(C)c1S(=O)(=O)Nc1ccc2c(c1)C(=O)N([C@@H](C)CO)C[C@H](C)[C@H](CN(C)C(=O)Nc1ccccc1)OCCCC[C@H](C)O2,.,0,.
Cc1ccc(NC(=O)CN2CCC(Cc3ccccc3)CC2)cc1S(=O)(=O)N(C)C,+,0,487
N#Cc1ccc(-c2cccnc2)nc1SCC(=O)c1ccccc1,+,2,122
CC(C)(C)c1ccc(Oc2ccc(N)cn2)cc1,+,0,145
COc1ccc(Cc2nnc(SCC(=O)N3CCN(c4ccccc4)CC3)o2)cc1,i,.,99
O=C(CN(Cc1ccccc1Cl)C(=O)c1csnn1)NCc1ccc2c(c1)OCO2,i,0,99
O=C(NCC1CC1)c1ccc(Oc2cc(Cl)cc(Cl)c2)o1,i,0,98
Cc1ccc(C=Nc2ccccc2C#N)s1,i,0,97
CCOc1ccc(N2C(=O)CS/C2=C(\C(Cl)=C(Cl)Cl)[N+](=O)[O-])cc1,+,.,111
COc1ccccc1NC(=O)CSc1nnc(-c2ccccn2)n1Cc1ccco1,i,.,96
Cc1ccc(S(C)=O)cc1-n1c(=O)n(Cc2ccccc2)c(=O)c2[nH]cnc21 (stereo not given),+,0,92
C[C@H](CO)N1C[C@H](C)[C@@H](CN(C)S(=O)(=O)c2ccc(C#N)cc2)OCc2ccccc2-c2ccccc2C1=O,.,0,.
CCN(CC)S(=O)(=O)c1ccc(N2Cc3ccccc3C2=N)cc1,+,0,103
CN(C)c1ccc(/C=[N+](\[O-])C(C)(C)/C=N/O)cc1,i,.,99
c1cnc2nc3c4ccccc4c4ccccc4c3nc2c1,+,1,196
CC(C)Cn1c(N)c(C(=O)NCC2CCCO2)c2nc3ccccc3nc21 (stereo not given),+,.,106
C[C@H]1CCCCO[C@H](CN(C)Cc2ccccc2)[C@@H](C)CN([C@@H](C)CO)C(=O)c2cc(NC(=O)Nc3ccccc3)ccc2O1,.,0,.
Cc1ccc(S(=O)(=O)c2c(N)n(Cc3ccco3)c3nc4ccccc4nc23)cc1,i,.,102
CCOc1ccc(N(C)c2ccc(/C=C3/SC(=S)NC3=O)cc2)cc1,i,0,350
CNC[C@@H]1Oc2cc(C#CCN(C)C)ccc2S(=O)(=O)N([C@@H](C)CO)C[C@H]1C,.,-1,.
CCOC(=O)c1oc2ccc(CNCCO)c(Cl)c2c1C,i,.,104
NC(N)=NN=C1c2ccccc2-c2ccccc21,+,0,359
S=c1nc(Cc2ccccc2)[nH]c2ccccc12,+,0,111
CCOC(=O)N1CCN(C(=O)c2ccc3c(=O)n(Cc4ccccc4OC)c(=S)[nH]c3c2)CC1,i,.,87
SMILES,Myeloid diff 2,XiGFP reactiv,ABCB6 inh 2
C[C@@H]1CN([C@@H](C)CO)C(=O)c2cc(-c3ccc(C#N)cc3)cnc2O[C@H]1CN(C)C(=O)c1ccccc1,.,0,.
CC(C)CC#Cc1cnc2c(c1)C(=O)N([C@@H](C)CO)C[C@@H](C)[C@@H](CN(C)C(=O)Nc1ccccc1F)O2,.,0,.
O=C(Nc1nnc(Cc2c[nH]c3ccccc23)s1)c1ccc(Cl)cc1Cl,+,0,106
CCOc1ccccc1CN1CCN(C/C=C/c2ccc(OC)cc2)CC1CCO (stereo not given),i,0,96
CCn1c(SCC(=O)N/N=C/c2ccc(C)o2)nnc1-c1ccc(C)cc1,i,0,107
O=[N+]([O-])c1ccc(O)c(/C=N/NC(=S)Nc2ccc(Cl)cc2Cl)c1,i,0,98
Cc1ccc(/C=C(\NC(=O)c2ccccc2)C(=O)OCc2ccccc2)cc1,i,0,101
C[C@@H]1CN([C@@H](C)CO)C(=O)c2c(c3ccccc3n2C)-c2ccccc2CO[C@H]1CN(C)C(=O)Nc1cccc(C(F)(F)F)c1,.,-1,.

# Screening data: PubChem BioAssay, several laboratories
